Results reported in ChEMBL document CHEMBL1154842, “Synthesis, radiolabeling, and biological evaluation of (R)- and (S)-2-amino-3-[(18)F]fluoro-2-methylpropanoic acid (FAMP) and (R)- and (S)-3-[(18)F]fluoro-2-methyl-2-N-(methylamino)propanoic acid (NMeFAMP) as potential PET radioligands for imaging brain tumors” (J Med Chem, 2010).

Columns and labels:
Pancreas [1] = test: Biodistribution in pancreas of Fischer 344 rat bearing rat 9L cells at 20 uCi, iv after 60 mins; format: ADME, organism-based; conditions: in vivo, 1 h
How it was run: (§1)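 Male Fischer 344 rats (200–250 g) carrying intracranial 9L gliosarcoma (5×10^4 cells implanted stereotactically, 10–12 days growth), under ketamine:xylazine anaesthesia. About 20 μCi tracer in 0.5 mL sterile saline given via tail-vein catheter. Groups of 4–5 were killed by intracardiac KCl at 15 (NMeFAMP only), 30, 60 or 120 min. Tissues were weighed and gamma-counted, decay-corrected, and reported as %ID/g, mean ± SD.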

[2] = rat, in vivo, iv, 1 h
Kidney [3] = test: Biodistribution in kidney of Fischer 344 rat bearing rat 9L cells at 20 uCi, iv after 30 mins; format: ADME, organism-based; conditions: in vivo, 0.5 h; how it was run: as §1
Spleen [4] = test: Biodistribution in spleen of Fischer 344 rat bearing rat 9L cells at 20 uCi, iv after 120 mins; format: ADME, organism-based; conditions: in vivo, 2 h; how it was run: as §1
[5] = Biodistribution in testis of Fischer 344 rat bearing rat 9L cells at 20 uCi, iv after 120 mins; format: ADME, organism-based; conditions: in vivo, 2 h; how it was run: as §1
Heart [6] = test: Biodistribution in heart of Fischer 344 rat bearing rat 9L cells at 20 uCi, iv after 60 mins; format: ADME, organism-based; conditions: in vivo, 1 h; how it was run: as §1
Heart [7] = test: Biodistribution in heart of Fischer 344 rat bearing rat 9L cells at 20 uCi, iv after 30 mins; format: ADME, organism-based; conditions: in vivo, 0.5 h; how it was run: as §1
Spleen [8] = test: Biodistribution in spleen of Fischer 344 rat bearing rat 9L cells at 20 uCi, iv after 30 mins; format: ADME, organism-based; conditions: in vivo, 0.5 h; how it was run: as §1
Muscle tissue [9] = test: Biodistribution in muscle of Fischer 344 rat bearing rat 9L cells at 20 uCi, iv after 15 mins; format: ADME, organism-based; conditions: in vivo, 0.25 h; how it was run: as §1
Lung [10] = test: Biodistribution in lung of Fischer 344 rat bearing rat 9L cells at 20 uCi, iv after 120 mins; format: ADME, organism-based; conditions: in vivo, 2 h; how it was run: as §1
Liver [11] = test: Biodistribution in liver of Fischer 344 rat bearing rat 9L cells at 20 uCi, iv after 60 mins; format: ADME, organism-based; conditions: in vivo, 1 h; how it was run: as §1
Blood [12] = test: Biodistribution in blood of Fischer 344 rat bearing rat 9L cells at 20 uCi, iv after 15 mins; format: ADME, organism-based; conditions: in vivo, 0.25 h; how it was run: as §1
[13] = Biodistribution in testis of Fischer 344 rat bearing rat 9L cells at 20 uCi, iv after 60 mins; format: ADME, organism-based; conditions: in vivo, 1 h; how it was run: as §1
Pancreas [14] = test: Biodistribution in pancreas of Fischer 344 rat bearing rat 9L cells at 20 uCi, iv after 30 mins; format: ADME, organism-based; conditions: in vivo, 0.5 h; how it was run: as §1
Heart [15] = test: Biodistribution in heart of Fischer 344 rat bearing rat 9L cells at 20 uCi, iv after 15 mins; format: ADME, organism-based; conditions: in vivo, 0.25 h; how it was run: as §1
Lung [16] = test: Biodistribution in lung of Fischer 344 rat bearing rat 9L cells at 20 uCi, iv after 60 mins; format: ADME, organism-based; conditions: in vivo, 1 h; how it was run: as §1
[17] = Biodistribution in testis of Fischer 344 rat bearing rat 9L cells at 20 uCi, iv after 30 mins; format: ADME, organism-based; conditions: in vivo, 0.5 h; how it was run: as §1
Muscle tissue [18] = test: Biodistribution in muscle of Fischer 344 rat bearing rat 9L cells at 20 uCi, iv after 30 mins; format: ADME, organism-based; conditions: in vivo, 0.5 h; how it was run: as §1
Bone [19] = test: Biodistribution in bone of Fischer 344 rat bearing rat 9L cells at 20 uCi, iv after 30 mins; format: ADME, organism-based, Bone element; conditions: in vivo, 0.5 h; how it was run: as §1
Blood [20] = test: Biodistribution in blood of Fischer 344 rat bearing rat 9L cells at 20 uCi, iv after 120 mins; format: ADME, organism-based; conditions: in vivo, 2 h; how it was run: as §1
Lung [21] = test: Biodistribution in lung of Fischer 344 rat bearing rat 9L cells at 20 uCi, iv after 30 mins; format: ADME, organism-based; conditions: in vivo, 0.5 h; how it was run: as §1
Muscle tissue [22] = test: Biodistribution in muscle of Fischer 344 rat bearing rat 9L cells at 20 uCi, iv after 60 mins; format: ADME, organism-based; conditions: in vivo, 1 h; how it was run: as §1
[23] = Biodistribution in testis of Fischer 344 rat bearing rat 9L cells at 20 uCi, iv after 15 mins; format: ADME, organism-based; conditions: in vivo, 0.25 h; how it was run: as §1
Blood [24] = test: Biodistribution in blood of Fischer 344 rat bearing rat 9L cells at 20 uCi, iv after 60 mins; format: ADME, organism-based; conditions: in vivo, 1 h; how it was run: as §1
[25] = Ratio of drug level from tumor to brain of Fischer 344 rat bearing rat 9L cells at 20 uCi, iv after 120 mins; format: ADME, organism-based; conditions: in vivo, 2 h
Brain [26] = test: Biodistribution in brain of Fischer 344 rat bearing rat 9L cells at 20 uCi, iv after 15 mins; conditions: in vivo
Lung [27] = test: Biodistribution in lung of Fischer 344 rat bearing rat 9L cells at 20 uCi, iv after 15 mins; format: ADME, organism-based; conditions: in vivo, 0.25 h; how it was run: as §1
Pancreas [28] = test: Biodistribution in pancreas of Fischer 344 rat bearing rat 9L cells at 20 uCi, iv after 120 mins; format: ADME, organism-based; conditions: in vivo, 2 h; how it was run: as §1
Bone [29] = test: Biodistribution in bone of Fischer 344 rat bearing rat 9L cells at 20 uCi, iv after 15 mins; format: ADME, organism-based, Bone element; conditions: in vivo, 0.25 h; how it was run: as §1
Spleen [30] = test: Biodistribution in spleen of Fischer 344 rat bearing rat 9L cells at 20 uCi, iv after 15 mins; format: ADME, organism-based; conditions: in vivo, 0.25 h; how it was run: as §1
Liver [31] = test: Biodistribution in liver of Fischer 344 rat bearing rat 9L cells at 20 uCi, iv after 30 mins; format: ADME, organism-based; conditions: in vivo, 0.5 h; how it was run: as §1
[32] = Biodistribution in tumor of Fischer 344 rat bearing rat 9L cells at 20 uCi, iv after 30 mins; format: ADME, organism-based, Neoplasm; conditions: in vivo, 0.5 h; how it was run: as §1
Brain [33] = test: Biodistribution in brain of Fischer 344 rat bearing rat 9L cells at 20 uCi, iv after 15 mins; format: ADME, organism-based; conditions: in vivo, 0.25 h; how it was run: as §1
Heart [34] = test: Biodistribution in heart of Fischer 344 rat bearing rat 9L cells at 20 uCi, iv after 120 mins; format: ADME, organism-based; conditions: in vivo, 2 h; how it was run: as §1
[35] = Ratio of drug level from tumor to brain of Fischer 344 rat bearing rat 9L cells at 20 uCi, iv after 60 mins; conditions: in vivo, 1 h
Kidney [36] = test: Biodistribution in kidney of Fischer 344 rat bearing rat 9L cells at 20 uCi, iv after 120 mins; format: ADME, organism-based; conditions: in vivo, 2 h; how it was run: as §1
Muscle tissue [37] = test: Biodistribution in muscle of Fischer 344 rat bearing rat 9L cells at 20 uCi, iv after 120 mins; format: ADME, organism-based; conditions: in vivo, 2 h; how it was run: as §1
Liver [38] = test: Biodistribution in liver of Fischer 344 rat bearing rat 9L cells at 20 uCi, iv after 120 mins; format: ADME, organism-based; conditions: in vivo, 2 h; how it was run: as §1
Bone [39] = test: Biodistribution in bone of Fischer 344 rat bearing rat 9L cells at 20 uCi, iv after 120 mins; format: ADME, organism-based, Bone element; conditions: in vivo, 2 h; how it was run: as §1
Blood [40] = test: Biodistribution in blood of Fischer 344 rat bearing rat 9L cells at 20 uCi, iv after 30 mins; format: ADME, organism-based; conditions: in vivo, 0.5 h; how it was run: as §1
Kidney [41] = test: Biodistribution in kidney of Fischer 344 rat bearing rat 9L cells at 20 uCi, iv after 60 mins; format: ADME, organism-based; conditions: in vivo, 1 h; how it was run: as §1
Kidney [42] = test: Biodistribution in kidney of Fischer 344 rat bearing rat 9L cells at 20 uCi, iv after 15 mins; format: ADME, organism-based; conditions: in vivo, 0.25 h; how it was run: as §1
Spleen [43] = test: Biodistribution in spleen of Fischer 344 rat bearing rat 9L cells at 20 uCi, iv after 60 mins; format: ADME, organism-based; conditions: in vivo, 1 h; how it was run: as §1
Bone [44] = test: Biodistribution in bone of Fischer 344 rat bearing rat 9L cells at 20 uCi, iv after 60 mins; format: ADME, organism-based, Bone element; conditions: in vivo, 1 h; how it was run: as §1
Pancreas [45] = test: Biodistribution in pancreas of Fischer 344 rat bearing rat 9L cells at 20 uCi, iv after 15 mins; format: ADME, organism-based; conditions: in vivo, 0.25 h; how it was run: as §1
[46] = rat, in vivo, iv, 1 h; remark: listed apart in the source
Brain [47] = test: Biodistribution in brain of Fischer 344 rat bearing rat 9L cells at 20 uCi, iv after 30 mins; format: ADME, organism-based; conditions: in vivo, 0.5 h; how it was run: as §1
Liver [48] = test: Biodistribution in liver of Fischer 344 rat bearing rat 9L cells at 20 uCi, iv after 15 mins; format: ADME, organism-based; conditions: in vivo, 0.25 h; how it was run: as §1

CN[C@](C)(C[18F])C(=O)O.Cl
Drug uptake (Pancreas [1]): 4.34 % ID/g
Drug uptake [2]: 1.46 % ID/g
Drug uptake (Kidney [3]): 9.48 % ID/g
Drug uptake (Spleen [4]): 0.49 % ID/g
Drug uptake [5]: 0.08 % ID/g
Drug uptake (Heart [6]): 0.31 % ID/g
Drug uptake (Heart [7]): 0.3 % ID/g
Drug uptake (Spleen [8]): 0.51 % ID/g
Drug uptake (Muscle tissue [9]): 0.25 % ID/g
Drug uptake (Lung [10]): 0.42 % ID/g
Drug uptake (Liver [11]): 0.88 % ID/g
Drug uptake (Blood [12]): 0.54 % ID/g
Drug uptake [13]: 0.13 % ID/g
Drug uptake (Pancreas [14]): 3.4 % ID/g
Drug uptake (Heart [15]): 0.32 % ID/g
Drug uptake (Lung [16]): 0.5 % ID/g
Drug uptake [17]: 0.13 % ID/g
Drug uptake (Muscle tissue [18]): 0.26 % ID/g
Drug uptake (Bone [19]): 0.32 % ID/g
Drug uptake (Blood [20]): 0.14 % ID/g
Drug uptake (Lung [21]): 0.87 % ID/g
Drug uptake (Muscle tissue [22]): 0.24 % ID/g
Drug uptake [23]: 0.19 % ID/g
Drug uptake (Blood [24]): 0.24 % ID/g
Ratio [25]: 35.4
Ratio (Brain [26]): 20.4
Drug uptake (Lung [27]): 0.86 % ID/g
Drug uptake (Pancreas [28]): 3.78 % ID/g
Drug uptake (Bone [29]): 0.46 % ID/g
Drug uptake (Spleen [30]): 0.57 % ID/g
Drug uptake (Liver [31]): 0.71 % ID/g
Ratio [32]: 30.2
Drug uptake (Brain [33]): 0.06 % ID/g
Drug uptake (Heart [34]): 0.21 % ID/g
Ratio [35]: 28.7
Drug uptake (Kidney [36]): 2.22 % ID/g
Drug uptake (Muscle tissue [37]): 0.22 % ID/g
Drug uptake (Liver [38]): 0.6 % ID/g
Drug uptake (Bone [39]): 0.25 % ID/g
Drug uptake (Blood [40]): 0.31 % ID/g
Drug uptake (Kidney [41]): 5.18 % ID/g
Drug uptake (Kidney [42]): 11.58 % ID/g
Drug uptake (Spleen [43]): 0.53 % ID/g
Drug uptake (Bone [44]): 0.37 % ID/g
Drug uptake (Pancreas [45]): 3.52 % ID/g
Drug uptake [46]: 0.05 % ID/g
Drug uptake (Brain [47]): 0.06 % ID/g
Drug uptake (Liver [48]): 0.83 % ID/g
